Source: PubChem BioAssay
The source made the active and inactive calls.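 How the source made its calls, unless noted: active means growth inhibition above 25% in both replicates, a cutoff set 3 SD above the mean; inconclusive means above 25% in only one replicate; inactive means the rest.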

Assay: MRP1 drug-resistance reversers in H69AR cells – cell-based, doxorubicin co-treatment, pilot screen (AID 601;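 active means viability loss from added drug above about 55%, and viability with drug at most 40%, in both replicates, limit read from the data, passing the limit was not always enough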)
Settings: H69AR cells + 2 uM doxorubicin, CellTiter-Glo, 72 h; at 10 µM; stronger effect = higher value

SMILES | differential viability (reversal)
Cc1csc(NC(=O)c2sc3nc(-c4cccs4)ccc3c2N)n1 | -12.4% (inactive)
O=S(=O)(Cc1ccc(Cl)cc1)Nc1ccc2c(c1)OCO2 | 17.3% (inactive)
O=C(CSc1nnnn1-c1ccccc1)Nc1nsc(-c2ccc(Cl)cc2)n1 | -0.79% (inactive)
Cc1cc(C)c(C(=O)CSc2nnc(-c3ccccc3Br)o2)cc1C | -2.75% (inactive)

Same assay, conditions: H69AR cells + 2 uM doxorubicin, CellTiter-Glo, 72 h; measured here: viability with 2 uM doxorubicin; at 10 µM; stronger effect = lower value

SMILES | viability [%]
Cc1csc(NC(=O)c2sc3nc(-c4cccs4)ccc3c2N)n1 | 60.3
O=S(=O)(Cc1ccc(Cl)cc1)Nc1ccc2c(c1)OCO2 | 86.8
O=C(CSc1nnnn1-c1ccccc1)Nc1nsc(-c2ccc(Cl)cc2)n1 | 54.8
Cc1cc(C)c(C(=O)CSc2nnc(-c3ccccc3Br)o2)cc1C | 75.8

Same assay, conditions: H69AR cells, CellTiter-Glo, 72 h; compound alone cytotoxicity; at 10 µM

SMILES | viability [%]
Cc1csc(NC(=O)c2sc3nc(-c4cccs4)ccc3c2N)n1 | 47.9
O=S(=O)(Cc1ccc(Cl)cc1)Nc1ccc2c(c1)OCO2 | 104
O=C(CSc1nnnn1-c1ccccc1)Nc1nsc(-c2ccc(Cl)cc2)n1 | 54
Cc1cc(C)c(C(=O)CSc2nnc(-c3ccccc3Br)o2)cc1C | 73.1

Assay: yeast transport mutant growth inhibition pilot in 384-well plates, post-Golgi transport modulator project (AID 636; in the data active means inhibition above about 31%)
Settings: absorbance 615 nm, about 18 h, stronger effect = higher value

SMILES | inhibition
Cc1csc(NC(=O)c2sc3nc(-c4cccs4)ccc3c2N)n1 | 0% (inactive)
O=S(=O)(Cc1ccc(Cl)cc1)Nc1ccc2c(c1)OCO2 | -0.53% (inactive)
O=C(CSc1nnnn1-c1ccccc1)Nc1nsc(-c2ccc(Cl)cc2)n1 | 0.39% (inactive)
CC[C@@H]1C(=O)OC[C@@H]1Cc1cncn1C | -3.12% (inactive)
Cc1cc(C)c(C(=O)CSc2nnc(-c3ccccc3Br)o2)cc1C | -3.87% (inactive)

Assay: growth suppression of yeast trafficking mutant, preliminary HTS, modulators of trafficking downstream of Golgi apparatus project, 1536-format plate, OD 615 nm (AID 637; in the data active means inhibition above about 30%)
Settings: yeast transport mutant growth, absorbance 615 nm, 18 h; stronger effect = higher value

SMILES | inhibition
Cc1csc(NC(=O)c2sc3nc(-c4cccs4)ccc3c2N)n1 | -6.35% (inactive)
O=S(=O)(Cc1ccc(Cl)cc1)Nc1ccc2c(c1)OCO2 | 4.29% (inactive)
O=C(CSc1nnnn1-c1ccccc1)Nc1nsc(-c2ccc(Cl)cc2)n1 | 3.33% (inactive)
CC[C@@H]1C(=O)OC[C@@H]1Cc1cncn1C | -5.5% (inactive)
Cc1cc(C)c(C(=O)CSc2nnc(-c3ccccc3Br)o2)cc1C | 3.49% (inactive)

Assay: S. cerevisiae growth inhibition in permissive medium (OD615), pilot counter-assay for S. cerevisiae lifespan shortening project, permissive growth control (AID 705)
Settings: OD615, 24 h, at 10 µM, stronger effect = higher value
Method in brief: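 Material: engineered DeaD yeast; compound dosing: one dose 10 µM, DMSO 0.25% final; measure: yeast growth inhibition indicated by reduced 24 h OD615; detection: OD615 turbidity read; incubation: cells pre-grown 4 h, then 24 h compound exposure, 30 °C humidified; medium: permissive synthetic complete medium with raffinose and galactose carbon sources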

SMILES | growth inhibition
COc1ccc(-c2noc(-c3cc(C)cc(C)c3)n2)cc1OC | -16.5% (inactive)
Cc1c(C(=O)O)nn(-c2ccccc2)c(=O)c1C#N | -15.2% (inactive)
N#CCCN1CCN(C(=S)c2ccc(-c3cccc(Cl)c3)o2)CC1 | -12.9% (inactive)
CCCc1nnc(NC(=O)c2ccncc2)s1 | -5.46% (inactive)
Brc1ccccc1-c1nnc(CSc2nnc3sc4ccccc4n23)o1 | 16.1% (inactive)
C=CCNc1ncnc2c1cnn2-c1ccc(Cl)cc1 | -2.23% (inactive)
C(#Cc1ccccc1)CN1CCN(c2ccccn2)CC1 | -7.33% (inactive)
CCOc1ccc(-c2nc(CSCC(=O)N3CCN(c4cccc(OC)c4)CC3)c(C)o2)cc1 | 5.25% (inactive)
COc1cc(Cl)c(S(=O)(=O)N2CCN(Cc3ccc4c(c3)OCO4)CC2)cc1Cl | -9.75% (inactive)
Brc1ccc(-c2nnc3ccc(N4CCN(c5ccccc5)CC4)nn23)cc1 | 7.94% (inactive)
CCCCOc1ccccc1C1NC(=O)NC(C)=C1C(=O)OCCOC (centres undefined) | -16% (inactive)
COc1ccc(OC)c(NC(=O)C2COc3ccccc3O2)c1 (centres undefined) | -10.5% (inactive)
Cc1c(S(=O)(=O)N2CCc3ccccc3C2)c(=O)n(C)c(=O)n1C | -14.9% (inactive)
CCN1CCN(CC(=O)Nc2cccc(C)c2)C(=O)C1=O | -9.91% (inactive)
CCOc1ccccc1C(=O)Nc1ccc2nc(N3CCN(c4ncccn4)CC3)cc(C)c2c1 | 5.8% (inactive)
CCOC(=O)c1ccccc1NC1c2ccccc2C(=O)N1c1ccc(C)cn1 (centres undefined) | -11.3% (inactive)

SMILES | growth inhibition
COc1ccc(OC)c(-c2cc(C(=O)N3CCN(c4ccccc4)CC3)no2)c1 | -11.8% (inactive)
CCC(Sc1nc2c(cnn2-c2ccccc2)c(=O)[nH]1)C(=O)OC (centres undefined) | -17.3% (inactive)
COCCNc1oc(-c2ccccc2Cl)nc1C#N | -7.99% (inactive)
O=C(Cn1c(=O)sc2ccccc21)NCc1ccccn1 | 1.44% (inactive)
C=CCSc1nnc2c(n1)OC=Nc1ccccc1-2 | -4.68% (inactive)
CCc1ccccc1S(=O)(=O)Cc1ccc(C(=O)N2CCN(c3ccccc3OC)CC2)o1 | -12.5% (inactive)
CCCCCCC1C(C#N)=C(N)OC2=C1C(=O)CC(C)(C)C2 (centres undefined) | -34.7% (inactive)
CCOC(=O)C1Cn2c(nc3c(c2=O)C2(CCCC2)Cc2ccccc2-3)S1 (centres undefined) | -15.5% (inactive)
O=C(c1cc(C2CC2)on1)N1CCN(c2ccc(F)cc2)CC1 | -18.2% (inactive)
COc1cccc(CSc2nc3sc(C)c(C)c3c(=O)n2Cc2ccco2)c1 | 6.35% (inactive)
COc1ccc(-c2n[nH]c(C)c2-c2cnn(-c3ccccc3)c2)c(O)c1 | 5.3% (inactive)
O=C1C2CCCN2C(c2ccc(F)cc2)N1c1ccc(Cl)cc1 (centres undefined) | -13% (inactive)
CCOc1ccccc1NC1c2ccccc2C(=O)N1c1ccc(C)cn1 (centres undefined) | -14.3% (inactive)
COc1cc(/C=C/C2=NC(=O)C(C)(C)O2)ccc1O | -1.35% (inactive)
O=C(O)c1ccc(CSc2nnc(COc3ccc(Cl)cc3Cl)o2)cc1 | 10.6% (inactive)
N#Cc1c(NC(=O)CCCN2C(=O)c3ccccc3C2=O)oc(-c2ccccc2)c1-c1ccccc1 | -1.81% (inactive)
